Our source for the inhibition values is ChEMBL document CHEMBL4837264, “Rational Design, Optimization, and Biological Evaluation of Novel MEK4 Inhibitors against Pancreatic Adenocarcinoma” (ACS Med Chem Lett, 2021).

For test [1], the target named is RAF proto-oncogene serine/threonine-protein kinase (Homo sapiens) (UniProt P04049). The test can be described thus: Inhibition of wild type partial length human RAF(I330 to T640 residues) expressed in bacterial expression system at 10 uM measured by Kinomescan assay. The essentials:
(§1)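 Kinome-wide binding scan on the scanEDGE DiscoverX platform, covering 97 kinases, each tested at a single compound concentration of 10 μM.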

The target in test [2] is Mitogen-activated protein kinase 3 (Homo sapiens) (UniProt P27361). In words: Inhibition of wild type full length human ERK1 (M1 to P397 residues) expressed in bacterial expression system at 10 uM measured by Kinomescan assay. The essentials: as §1
Mitogen-activated protein kinase 3 (Homo sapiens), sequence (P27361 whole entry, the tested form may be a part): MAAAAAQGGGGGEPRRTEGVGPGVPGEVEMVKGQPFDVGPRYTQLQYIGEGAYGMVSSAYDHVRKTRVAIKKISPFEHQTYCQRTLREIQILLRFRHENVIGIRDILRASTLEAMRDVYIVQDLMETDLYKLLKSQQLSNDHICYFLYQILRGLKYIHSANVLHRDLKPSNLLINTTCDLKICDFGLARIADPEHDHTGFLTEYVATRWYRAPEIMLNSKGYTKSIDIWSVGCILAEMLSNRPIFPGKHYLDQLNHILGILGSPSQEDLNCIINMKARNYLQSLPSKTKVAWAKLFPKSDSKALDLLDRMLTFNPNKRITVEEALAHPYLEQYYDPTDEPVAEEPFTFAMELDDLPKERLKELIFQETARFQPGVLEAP

The source made the active and inactive calls. The rule behind the calls is not given here.

RAF proto-oncogene serine/threonine-protein kinase (Homo sapiens), sequence (P04049 whole entry, the tested form may be a part): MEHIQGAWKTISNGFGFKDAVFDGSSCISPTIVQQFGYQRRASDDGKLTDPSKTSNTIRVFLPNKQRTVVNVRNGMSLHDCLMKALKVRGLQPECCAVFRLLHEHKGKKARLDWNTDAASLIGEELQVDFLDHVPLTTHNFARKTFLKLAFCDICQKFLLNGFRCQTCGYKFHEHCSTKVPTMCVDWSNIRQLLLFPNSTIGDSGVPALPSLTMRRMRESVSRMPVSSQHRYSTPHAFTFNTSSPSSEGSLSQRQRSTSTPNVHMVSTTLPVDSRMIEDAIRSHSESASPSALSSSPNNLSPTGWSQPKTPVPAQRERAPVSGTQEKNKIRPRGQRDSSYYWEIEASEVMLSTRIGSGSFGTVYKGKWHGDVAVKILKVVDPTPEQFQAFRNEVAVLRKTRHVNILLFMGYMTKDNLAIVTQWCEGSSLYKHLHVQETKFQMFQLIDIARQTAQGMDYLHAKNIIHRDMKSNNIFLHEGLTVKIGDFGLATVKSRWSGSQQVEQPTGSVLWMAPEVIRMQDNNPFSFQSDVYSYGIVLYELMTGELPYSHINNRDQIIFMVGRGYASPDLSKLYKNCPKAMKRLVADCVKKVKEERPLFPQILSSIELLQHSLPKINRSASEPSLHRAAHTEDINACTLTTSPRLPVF

With `NC(=O)c1ccc(NS(=O)(=O)c2cccc(-c3n[nH]c4cc(F)ccc34)c2)cc1`, the inhibition entry in test [1] and in test [2] was “inactive” each time.
